Data as given in ChEMBL document CHEMBL3102735, “Enhancing the pharmacodynamic profile of a class of selective COX-2 inhibiting nitric oxide donors” (Bioorg Med Chem, 2014).
Converted amounts (≈) assume the structure as drawn. The source made the active and inactive calls. The rule behind the calls is not given here.

How the values were obtained:
[1] = tested on: J774; test: Selectivity index, ratio of IC50 for COX-1 to IC50 for COX-2 in mouse J774 cells; assay type: cell-based
Method in brief: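 J774 macrophages stimulated 24 h with E. coli LPS (10 µg/mL) to induce COX-2, with or without compound (0.01–10 µM); supernatant PGE2 by RIA. Triplicate wells, three experiments, percent inhibition versus control, IC50 by sigmoidal fit; selectivity as COX-1/COX-2 IC50 ratio.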

[2] = molecular target: T1, Prostaglandin G/H synthase 2 (Mus musculus) (UniProt Q05769); test: Inhibition of LPS-induced COX-2 in mouse J774 cells using arachidonic acid as substrate assessed as inhibition of prostaglandin E2 production at 10 uM preincubated for 15 mins followed by substrate addition measured after 30 mins by RIA; assay type: cell-based
T1 sequence (whole entry): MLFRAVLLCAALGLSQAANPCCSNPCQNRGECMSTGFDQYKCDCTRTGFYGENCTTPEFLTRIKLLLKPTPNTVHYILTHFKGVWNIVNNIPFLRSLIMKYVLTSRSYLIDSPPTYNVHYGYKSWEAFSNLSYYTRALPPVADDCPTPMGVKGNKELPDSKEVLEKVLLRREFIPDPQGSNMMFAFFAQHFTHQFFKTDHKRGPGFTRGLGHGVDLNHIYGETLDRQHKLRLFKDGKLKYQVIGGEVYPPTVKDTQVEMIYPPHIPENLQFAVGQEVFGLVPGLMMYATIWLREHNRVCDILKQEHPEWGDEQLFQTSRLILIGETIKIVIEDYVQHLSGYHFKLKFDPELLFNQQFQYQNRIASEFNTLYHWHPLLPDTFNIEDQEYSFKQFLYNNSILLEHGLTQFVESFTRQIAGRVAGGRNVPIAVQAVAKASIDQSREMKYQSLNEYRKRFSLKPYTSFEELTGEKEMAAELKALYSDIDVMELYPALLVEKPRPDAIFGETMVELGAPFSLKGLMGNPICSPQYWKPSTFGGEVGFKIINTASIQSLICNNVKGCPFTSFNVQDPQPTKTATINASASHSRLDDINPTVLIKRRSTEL

[3] = molecular target: T2, Prostaglandin G/H synthase 1 (Mus musculus) (UniProt P22437); test: Inhibition of COX-1 in mouse J774 cells using arachidonic acid as substrate assessed as inhibition of prostaglandin E2 production at 10 uM preincubated for 15 mins followed by substrate addition measured after 30 mins by RIA; assay type: cell-based
T2 sequence (whole entry): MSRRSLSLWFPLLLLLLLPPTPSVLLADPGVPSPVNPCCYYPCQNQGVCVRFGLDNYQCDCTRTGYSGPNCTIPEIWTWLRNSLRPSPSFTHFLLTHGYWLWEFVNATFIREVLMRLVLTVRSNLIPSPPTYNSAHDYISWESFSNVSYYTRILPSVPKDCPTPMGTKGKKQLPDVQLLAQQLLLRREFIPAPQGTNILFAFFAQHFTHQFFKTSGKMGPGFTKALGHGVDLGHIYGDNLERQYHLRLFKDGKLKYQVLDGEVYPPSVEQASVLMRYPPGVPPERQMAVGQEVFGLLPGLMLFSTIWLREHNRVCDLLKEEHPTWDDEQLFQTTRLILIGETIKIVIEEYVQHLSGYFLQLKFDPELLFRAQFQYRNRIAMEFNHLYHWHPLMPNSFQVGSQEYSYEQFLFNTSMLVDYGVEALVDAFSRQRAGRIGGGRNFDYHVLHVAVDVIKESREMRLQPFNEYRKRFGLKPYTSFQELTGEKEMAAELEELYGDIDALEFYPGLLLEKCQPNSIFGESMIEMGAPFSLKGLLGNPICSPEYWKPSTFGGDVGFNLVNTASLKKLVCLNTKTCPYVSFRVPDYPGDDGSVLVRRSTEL
Method in brief: (§1)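 J774 murine macrophages pretreated 15 min with compound (10 µM; lower concentrations 0.01–1 µM where needed), then incubated 30 min at 37 °C with 15 µM arachidonic acid; supernatant PGE2 measured by RIA. Triplicate wells, mean of three experiments of percent inhibition versus control; IC50 by sigmoidal fit.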

[4] = molecular target: T3, Prostaglandin G/H synthase 1 (Mus musculus, UniProt P22437); test: Inhibition of COX-1 in mouse J774 cells using arachidonic acid as substrate assessed as inhibition of prostaglandin E2 production preincubated for 15 mins followed by substrate addition measured after 30 mins by RIA; assay type: cell-based; method in brief: as §1
T3 sequence (P22437 whole entry): T2 sequence (whole entry)

[5] = tested on: Mus musculus; test: Analgesic activity in po dosed Swiss albino mouse assessed as reduction of acetic acid-induced writhing measured every 10 mins after 5 mins of administration; assay type: functional, organism-based
Method in brief: (§2)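 Male Swiss albino mice (23–25 g), compound given orally in CMC vehicle; writhing induced by 0.6% acetic acid (10 mL/kg) ip. Stretching movements counted for 10 min, starting 5 min after administration; percent reduction versus CMC-treated animals.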

[6] = molecular target: T4, Prostaglandin G/H synthase 2 (Mus musculus, UniProt Q05769); test: Inhibition of LPS-induced COX-2 in mouse J774 cells using arachidonic acid as substrate assessed as inhibition of prostaglandin E2 production preincubated for 15 mins followed by substrate addition measured after 30 mins by RIA; assay type: cell-based
T4 sequence (Q05769 whole entry): T1 sequence (whole entry)

[7] = tested on: Thoracic aorta; test: Ex vivo vasorelaxant activity in Wistar rat endothelium thoracic aortic ring assessed as reduction of KCl-induced contraction in presence of guanylate cyclase inhibitor ODQ; assay type: functional
Method in brief: (§3)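 Endothelium-denuded thoracic aortic rings from male Wistar rats (250–350 g) in oxygenated Tyrode-type buffer at 37 °C, isometric tension recording. Rings precontracted with 30 mM KCl, then 3-fold increasing compound concentrations (1 nM–10 µM) added, also with 1 µM ODQ preincubated. Emax as % of KCl tone; pIC50; mean ± SE of 6–10 experiments.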

[8] = tested on: Mus musculus; test: Analgesic activity in Swiss albino mouse assessed as reduction of acetic acid-induced writhing at 10 mg/kg, po measured every 10 mins after 5 mins of administration relative to control; assay type: functional; design: scale not given: the % may be the effect or the level left; method in brief: as §2
[9] = tested on: Thoracic aorta; test: Ex vivo vasorelaxant activity in Wistar rat endothelium thoracic aortic ring assessed as reduction of KCl-induced contraction at 0.001 uM to 10 uM relative to control; assay type: functional; method in brief: as §3
[10] = tested on: Mus musculus; test: Analgesic activity in Swiss albino mouse assessed as reduction of acetic acid-induced writhing at 20 mg/kg, po measured every 10 mins after 5 mins of administration relative to control; assay type: functional; design: scale not given: the % may be the effect or the level left; method in brief: as §2
[11] = Solubility of the compound in simulated gastric fluid at pH 1.5 after 90 mins by HPLC analysis; assay type: ADME
Method in brief: (§4)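 DMSO stock (20 mM) diluted 2 µL into 198 µL PBS 0.01 M pH 7.4 or pepsin-free SGF 0.05 M pH 1.5, duplicate wells, shaken 90 min at 300 rpm. Filtrates analysed by HPLC with photodiode-array detection against seven-point standards (1–200 µM).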

[12] = tested on: Mus musculus; test: Analgesic activity in Swiss albino mouse assessed as reduction of acetic acid-induced writhing at 40 mg/kg, po measured every 10 mins after 5 mins of administration relative to control; assay type: functional; design: scale not given: the % may be the effect or the level left; method in brief: as §2
[13] = Solubility of the compound in phosphate buffer saline at pH 7.4 after 90 mins by HPLC analysis; assay type: physicochemical; method in brief: as §4

Cc1c(CC(=O)NCCO)cc(-c2ccc(S(C)(=O)=O)cc2)n1-c1cccc(F)c1
Ratio IC50 [1]: > 34 | inhibition [2]: 95% | inhibition [3]: 0% | IC50 [4]: > 10 µM

Cc1c(CC(=O)NC(CCO)C(=O)O)cc(-c2ccc(S(C)(=O)=O)cc2)n1-c1cccc(F)c1 (racemic)
Ratio IC50 [1]: > 10 | inhibition [2]: 79% | inhibition [3]: 16% | IC50 [4]: > 10 µM

Cc1c(CC(=O)NCCO[N+](=O)[O-])cc(-c2ccc(S(C)(=O)=O)cc2)n1-c1cccc(F)c1
Ratio IC50 [1]: > 33 | Activity [5]: Dose-dependent effect | IC50 [6]: 0.3 µM | Activity [7]: inactive | Activity [8]: 18% | Emax [9]: 49% | inhibition [2]: 95% | Activity [10]: 37% | solubility at 1.5 h [11]: 150 µM (≈ 71.3 µg/mL) | inhibition [3]: 0% | IC50 [4]: > 10 µM | Activity [12]: 55% | solubility at 1.5 h [13]: > 200 µM

Cc1c(CC(=O)NC(CO)C(=O)O)cc(-c2ccc(S(C)(=O)=O)cc2)n1-c1cccc(F)c1 (racemic)
Ratio IC50 [1]: > 167 | IC50 [6]: 0.068 µM | inhibition [2]: 100% | inhibition [3]: 23% | IC50 [4]: > 10 µM

Cc1c(CC(=O)NC(CCO[N+](=O)[O-])C(=O)O)cc(-c2ccc(S(C)(=O)=O)cc2)n1-c1cccc(F)c1 (racemic)
Ratio IC50 [1]: > 6 | Activity [5]: Dose-dependent effect | Activity [7]: inactive | Emax [9]: 25% | inhibition [2]: 43% | Activity [10]: 10% | inhibition [3]: 27% | IC50 [4]: > 10 µM | Activity [12]: 23%

Cc1c(CC(=O)NC(CO[N+](=O)[O-])C(=O)O)cc(-c2ccc(S(C)(=O)=O)cc2)n1-c1ccc(F)cc1 (stereo not drawn)
Ratio IC50 [1]: > 32 | Activity [5]: Dose-dependent effect | IC50 [6]: 0.31 µM | Activity [7]: inactive | Activity [8]: 0% | Emax [9]: 25% | inhibition [2]: 100% | Activity [10]: 29% | solubility at 1.5 h [11]: 112 µM (≈ 58.2 µg/mL) | inhibition [3]: 0% | IC50 [4]: > 10 µM | Activity [12]: 50% | solubility at 1.5 h [13]: 90.5 µM (≈ 47 µg/mL)
